This is one part of a sample in which hits are shown more often than they occur.
HUVEC prolif 384: blocks proliferation of human endothelial cells; HUVEC proliferation, CellTiter-Glo luminescence, 72 h; active compounds read low; viability, % at 10 µM (by protocol); 86,000 tested, 1.1% active; AID 648;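 active = viability at or below 30%; inactive = viability above 30%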;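 also: 100% = median luminescence of DMSO-only cell control wells on each plate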
Lung fibro prol: blocks proliferation of human lung fibroblasts; LL 47 human lung fibroblast viability, ATP luminescence; active compounds read low; viability, % at 10 µM; 85,000 tested, 1.1% active;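 active = viability at or below 50% in the single dose screen; inactive = viability above 50%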;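 also: compound exposure lasted 72 h before the ATP readout; 100% = median luminescence of untreated cell-only wells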
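Test system: LL 47 human lung fibroblasts / Quantity: 1,150 cells in each well / Medium: IMEM growth medium with 15% fetal bovine serum / Incubation: 72 h compound exposure at 37 °C after overnight plating / Detection: CellTiter-Glo luminescence measuring cellular ATP / Read-out: % viability versus median cells-only luminescence / Benchmarks: cell-only wells, no compound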
HCT116 PTEN-null: growth suppressors of cells with PTEN tumor suppressor deletion; HCT116 PTEN-null viability, CellTiter-Glo, 60 h; active compounds read low; viability, % at 10 µM; 140,000 tested, 1.2% active;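 active = viability at or below a set limit, 4 SD under the median of all tested compounds, cut at about 3.7% in these data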;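 also: PTEN knockout HCT116 line with beta catenin targeted HCT116 as companion control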
H69AR growth 86K: blocks growth of human H69AR lung tumor cells | H69AR lung tumor viability, ATP luminescence, 72 h; active compounds read low | viability, % at 10 µM | 85,000 tested, 6% active | AID 598;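 active = viability at or below 40%; inactive = viability above 40%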;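 also: multidrug resistant small cell line overexpressing MRP-1 efflux transporter; 100% = mean luminescence of untreated control wells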
bCat KO growth: beta-catenin-lacking colon tumor cell growth suppression. viability, % at 10 µM. HCT116 beta-catenin knockout viability, CellTiter-Glo, 60 h; active compounds read low. 140,000 tested, 1.5% active;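 active = viability at or under a set limit, the compound median less 4 SD, cut at about 6% in these data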;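 also: 0% = Hyamine 1622 control at 20 µM and 100% = untreated cell control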
* marks the source's active call; other numbers are inactive results; nt = not tested or not shown.

SMILES | HUVEC prolif 384 | Lung fibro prol | HCT116 PTEN-null | H69AR growth 86K | bCat KO growth
Cc1nc2cc(NC(=O)COc3ccc(C#N)cc3)ccc2n1-c1ccccc1 | 97 | 108 | 94 | 88 | 96
C=CCSc1nnc(NC(=O)c2cccc(S(=O)(=O)N(C)c3ccccc3)c2)s1 | nt | nt | 94 | nt | 97
Cc1cc(C(=O)CSc2n[nH]c(N)n2)c(C)n1-c1ccccc1 | nt | nt | 81 | nt | 65
CCc1c(C)nc2cc(-c3ccc(OC)c(OC)c3)nn2c1N1CCCC1 | 64 | 90 | 29 | 38* | 53
COc1ccc(NC(=O)Cn2nnc(-c3ccccc3F)n2)cc1Cl | 91 | 95 | 97 | 89 | 102
COc1cc(-c2nnc3n2N=C(c2ccccc2)CS3)cc(OC)c1OC | 49 | 52 | 10 | 19* | 13
COC(=O)COc1ccc(S(=O)(=O)Nc2ccc3c(c2)OCO3)cc1Cl | 2.3* | 44* | 99 | 104 | 93
CCC(=O)Nc1cccc(-c2cnc3ccccc3n2)c1 | 107 | 103 | 104 | 77 | 107
CN1CCN(C2=C(Cl)C(=O)N(c3ccc(Cl)c(Cl)c3)C2=O)CC1 | 88 | 94 | 86 | 8.5* | 81
O=C(Nc1ccccc1N1CCOCC1)c1cc(-c2ccco2)nc2ccccc12 | 71 | 93 | 52 | 5.8* | 63
COc1ccccc1-c1cc(C(=O)Nc2cc(C)nn2-c2ccccc2)no1 | 66 | 68 | 26 | 27* | 36
Cc1ccc(NC2=C/C(=N/S(=O)(=O)c3cccs3)c3ccccc3C2=O)cc1 | nt | nt | 0.5* | nt | 1.2*
O=C(CCSCc1cccc(Cl)c1)NCCc1ccc(Cl)cc1 | nt | nt | 101 | nt | 87
O=C(Nc1nc2c(s1)CCCC2)C1COc2ccccc2O1 (stereo not drawn) | 94 | 96 | 76 | 87 | 77
O=C(Nc1ccc(-c2noc(-c3cccs3)n2)cc1)c1cccnc1 | 52 | 101 | 73 | 10* | 78
Cc1sc2nc(CN3CCCC3)nc(N3CCN(S(=O)(=O)c4cccs4)CC3)c2c1C | 6.4* | 70 | 39 | 67 | 33
Cc1cc(N)n2ncc(-c3ccc(F)cc3)c2n1 | 79 | 81 | 93 | 69 | 80
COc1cccc(NC(=O)CCC(=O)Nc2cccc(OC)c2)c1 | nt | nt | 90 | nt | 94
Cc1cnc(Nc2nc3ccccc3o2)nc1C(=O)Nc1cccc(C(F)(F)F)c1 | 45 | 44* | 33 | 1.3* | 71
Cc1ccc(C)c(C(C)NC(=O)C2C3CCC(O3)C2C(=O)O)c1 (stereo not drawn) | 29* | 105 | 93 | 23* | 89
Cn1nnnc1Sc1nc(-c2cccnc2)nc2ccccc12 | 86 | 12* | nt | 0.0* | nt
COc1cccc(/C=N\NC(=O)c2sc(N)nc2C)c1OC | nt | nt | 100 | nt | 100
Cc1ccc(Sc2nc3c(c(=O)[nH]c(=O)n3C)n2CCc2ccccc2)cc1 | 68 | 82 | 2.8* | 14* | 11
Cc1ccc(-n2nnnc2CSc2nnc(-c3ccc(O)cc3)o2)cc1 | nt | nt | 89 | nt | 86
COc1ccc(-n2nnnc2SCC#CCO)cc1 | 54 | 100 | 86 | 18* | 88
SMILES | HUVEC prolif 384 | Lung fibro prol | HCT116 PTEN-null | H69AR growth 86K | bCat KO growth
CCc1ccccc1NCC(=O)Nc1ccc(Cl)c(C(F)(F)F)c1 | nt | nt | 58 | nt | 69
O=C(N/N=C/C=C/c1ccccc1)c1n[nH]c2c1CCC2 | nt | nt | 29 | nt | 25
C/C=C/CSc1nc2c(c(=O)[nH]c(=O)n2C)n1Cc1ccc(C)cc1 | 81 | 94 | 64 | 18* | 52
COCCn1nnnc1C(C(C)C)N(Cc1ccccc1)Cc1cc2cc(OC)ccc2[nH]c1=O (stereo not drawn) | 71 | 89 | 44 | 4.8* | 57
Cc1cc(C(=O)Nc2nc3ccc(S(C)(=O)=O)cc3s2)c(C)o1 | 94 | 46* | 88 | 51 | 80
CCN1CCN(c2ccc(NC(=O)c3ccc4c(c3)[nH]c(=O)n4Cc3ccc(F)cc3)cc2)CC1 | nt | nt | 1.8* | nt | 3.4*
CCC1=Nc2cc(C(=O)NCCCOC(C)C)ccc2Sc2ccccc21 | 59 | 56 | 90 | 26* | 88
O=C(/C(=C\c1ccccc1)c1nc2ccccc2[nH]1)c1ccc(Cl)cc1 | nt | nt | 1.9* | nt | 2.2*
CC1=NOC(=O)/C1=C/c1ccc(-c2ccc(Cl)cc2)o1 | 56 | 8.7* | 16 | 2.5* | 18
Cc1ccccc1NC(=O)c1sc(NC(=O)COc2ccccc2)c(C#N)c1C | nt | nt | 77 | nt | 81
CC(C)Oc1ccccc1C1CC(=O)Nc2cc3c(cc21)OCO3 (stereo not drawn) | 45 | 62 | 12 | 20* | 9
Cc1ccc(S(=O)(=O)/C(C#N)=C/c2c(N3CCC(C(N)=O)CC3)nc3c(C)cccn3c2=O)cc1 | 74 | 91 | 94 | 81 | 95
CC1CCc2c(sc(NC(=O)CSc3nnc(-c4ccccc4)o3)c2C#N)C1 (stereo not drawn) | nt | nt | 89 | nt | 80
COc1ccccc1NC(=O)Cn1nnc(-c2ccccc2NC(=O)c2ccco2)n1 | 39 | 47* | 102 | 16* | 88
CCn1c(SCC(=O)Nc2cc3oc4ccccc4c3cc2OC)nnc1-c1cccs1 | 48 | 100 | 68 | 2.3* | 62
COc1ccc(NC(=O)C2CCC(CNc3c(N4CCC(C)CC4)c(=O)c3=O)CC2)cc1OC (stereo not drawn) | 101 | 100 | 97 | 93 | 95
O=C(COC(=O)c1ccc2[nH]c3c(c2c1)CCCC3)Nc1ccccc1 | nt | nt | 82 | nt | 79
CNc1ccc(/C=C/C(=O)c2cccc3ccccc23)cc1[N+](=O)[O-] | nt | nt | 5 | nt | 5.3*
COc1cc(C2C(C#N)=C(N)Oc3cc(N(C)C)ccc32)cc2c1OCO2 (stereo not drawn) | 53 | 51 | 17 | 27* | 13
Cc1cc(OCCNCCO)cc(C)c1Cl | 88 | 102 | 86 | 92 | 85
CCC(C)(C)C1CCc2c(sc(NC(=O)c3cccs3)c2C(N)=O)C1 (stereo not drawn) | 93 | 88 | 87 | 81 | 90
O=C(Nc1ccccc1Cl)c1cccc(COc2cc(Cl)ccc2Cl)c1 | nt | nt | 30 | nt | 25
O=C(NCc1ccco1)c1cc2cc3ccc(Cl)cc3nc2o1 | 69 | 53 | 18 | 9.5* | 9
O=C(N/N=C/C=C\c1ccccc1[N+](=O)[O-])c1cccs1 | nt | nt | 79 | nt | 76
CC1CC(C(F)F)n2nc(C(=O)Nc3sc4c(c3C#N)CCC(C(C)(C)C)C4)nc2N1 (stereo not drawn) | 21* | 53 | 71 | 18* | 80
COc1ccc(N=C2NN=C(c3c(C)[nH]c4ccccc34)CS2)cc1 | nt | nt | 5 | nt | 3.8*
Cc1nn2c(NCC(C)C)c3c(nc2c1-c1ccccc1)CCC3 | 101 | 88 | 83 | 34* | 92

Assay outcomes (PubChem BioAssay)
